The values that follow come from PubChem BioAssay.

A short description of assay [1]: inhibitors of TNFa-induced NFkB p65 translocation, primary screen, imaging, HUVEC, MLSMR starter and 10KST1 sets (AID 438).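 Also: compound added about 3h40 before a 20 min TNFalpha stimulation.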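 As to inhibition: signal is the nuclear over cytoplasmic p65 intensity ratio per well.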 The note with it: HUVEC TNFa-induced p65 nuclear translocation; cell count: measured here: nuclei count (cytotoxicity indicator), at 2.08 µM; inhibition: at 2 µM, stronger effect = higher value, 0% TNFa-plus-vehicle, 100% no-TNFa wells.
The nature of assay [2]: reduction of polyQ htt aggregates in cells – imaging, exon1htt(103Q)mCFP cells, high-content imaging, primary screen (AID 483;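 active = visual image review flags a hit and inhibition of aggregation exceeds 20%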;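 also: compound exposure lasted 3 days before fixation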;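 as to nuclei count: percent of the per-plate median nuclei count of sample wells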). The note with it: exon1htt(103Q)mCFP cell line, aggregate imaging, at 2 µM; inhibition of aggregation: stronger effect = higher value; nuclei count: measured here: cell count, toxicity.
Assay [3] can be described thus: endothelial E-selectin expression blockers – imaging, HUVEC, immunofluorescence, MLSMR starter and 10KST1 sets, primary screen (AID 487;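 active = visually confirmed hit in the image check and inhibition above 20%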;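 as to inhibition: signal is fraction of cell area covered by stained E-selectin grains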;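 as to nuclei count: 100% = median nuclei count of all wells on the same plate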). The note with it: HUVEC TNFalpha-induced E-selectin immunofluorescence imaging, at 2 µM; inhibition: stronger effect = higher value; nuclei count: measured here: cell number, toxicity.
Assay [4] concerns the target Voltage-gated potassium channel subunit beta-2 (Rattus norvegicus) (UniProt P62483). Kind of assay: inhibitors of rat Kvbeta2 reductase activity – biochemical, NADPH fluorescence, primary screen (AID 622;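 active = fluorescence slope higher than the sample average by over 3 SD, cut at about -0.22 in these data, passing the limit was not always enough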;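 also: slope of raw intensity against log time taken from 70 to 1610 s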). The note with it: recombinant KvBeta, 4-cyanobenzaldehyde reduction, at 10 µM, stronger effect = higher value.
Assay [5] has the same target. Kind of assay: enhancers of rat Kvbeta2 NADPH turnover – biochemical, NADPH fluorescence, primary screen (AID 623;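 active = NADPH fluorescence slope more negative than the mean of all samples by about 3 SD, 99.7% confidence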;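 also: fluorescence intensity change per second fitted from 20 to 320 s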). The following applies: Recombinant KvBeta, NADPH fluorescence decrease slope, 10 min; at 10 µM; stronger effect = lower value.
The target of assay [6] is Muscarinic acetylcholine receptor M4 (Homo sapiens) (UniProt P08173). Kind of assay: M4-linked GIRK flux change, two-sided – cell-based, HEK293 M4/GIRK, thallium flux, BTC-AM, M4 allosteric agonist project, primary screen (AID 625;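 active = fluorescence slope after compound addition differing from the mean of all tested samples at 99.7% confidence, mostly higher but some lower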;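 also: thallium influx through GIRK channels coupled to M4 in HEK293 cells with BTC-AM dye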). The note with it: at 10 µM, actives lie on both sides. In short, it runs like this: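 assay system = HEK293 cells with M4 receptor and GIRK channels | medium = pH 7.3 thallium assay buffer | doses = 10 µM final, single point | timing = cells overnight at 37 °C, BTC-AM loading 1 h, reads 2 min total | signal = BTC-AM fluorescence, 1 Hz kinetic reads | read-out = post-addition slope, 15–24 s, of baseline-normalized fluorescence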

A short description of assay [7]: blockers of RIG-like receptor reporter activation – cell-based, Sendai virus stimulus, luciferase, 10K MLSCN set, TLR/RLR signaling modifier project, primary screen (AID 602276;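 active = inhibition at or above 50% at 10 µM; inactive = inhibition below 50%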;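 also: firefly luciferase from ISG56 promoter only with Renilla not read in this screen; 0% = Sendai virus plus DMSO and 100% = medium plus DMSO without virus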). The note with it: HEK293 RL24 IRF3 luciferase reporter, at 10 µM, stronger effect = higher value. Background: A reporter such as luciferase makes a cellular process visible.
A short description of assay [8]: TLR3 IRF3 reporter activation blockers – cell-based, poly I:C stimulus, luciferase, 10K MLSCN set, primary screen (AID 602277;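 active = inhibition of the reporter signal at or above 50%; inactive = inhibition below 50%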). The note with it: HEK293-TLR3 RL24 IRF3 luciferase reporter, at 10 µM, stronger effect = higher value.

Activity calls are given as the source filed them.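 The calls were made as follows, unless noted: active = inhibition above 20% together with a positive visual image hit; inconclusive = visual image hit but inhibition not above 20%; inactive = no visual image hit.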

Chain of Voltage-gated potassium channel subunit beta-2 (Rattus norvegicus) (P62483 whole entry, looked up): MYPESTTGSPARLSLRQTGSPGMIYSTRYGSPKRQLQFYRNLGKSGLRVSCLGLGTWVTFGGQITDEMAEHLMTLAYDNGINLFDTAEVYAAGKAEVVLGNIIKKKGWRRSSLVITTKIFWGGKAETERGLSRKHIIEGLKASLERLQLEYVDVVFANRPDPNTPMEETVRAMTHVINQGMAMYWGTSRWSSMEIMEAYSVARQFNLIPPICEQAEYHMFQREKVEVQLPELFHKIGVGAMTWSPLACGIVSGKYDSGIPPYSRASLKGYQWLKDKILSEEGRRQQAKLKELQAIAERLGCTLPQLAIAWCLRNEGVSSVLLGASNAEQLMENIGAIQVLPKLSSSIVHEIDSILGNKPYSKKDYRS
Chain of Muscarinic acetylcholine receptor M4 (Homo sapiens) (P08173 whole entry, looked up): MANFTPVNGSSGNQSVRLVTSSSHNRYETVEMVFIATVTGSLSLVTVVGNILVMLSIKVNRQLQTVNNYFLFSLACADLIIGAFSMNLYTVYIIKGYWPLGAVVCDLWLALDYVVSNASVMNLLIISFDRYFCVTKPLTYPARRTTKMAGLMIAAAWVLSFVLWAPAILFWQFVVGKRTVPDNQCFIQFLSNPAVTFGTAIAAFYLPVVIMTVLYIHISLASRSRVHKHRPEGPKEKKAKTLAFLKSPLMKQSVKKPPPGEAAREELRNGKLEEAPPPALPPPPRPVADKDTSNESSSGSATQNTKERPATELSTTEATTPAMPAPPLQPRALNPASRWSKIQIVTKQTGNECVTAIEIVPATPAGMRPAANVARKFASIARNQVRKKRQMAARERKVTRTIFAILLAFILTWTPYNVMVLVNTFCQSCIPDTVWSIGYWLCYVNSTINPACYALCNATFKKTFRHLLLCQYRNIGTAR

The inhibition is the drop in the measured response relative to a control, in per cent. `Cc1cc(NCCCn2ccnc2)n2c(nc3ccccc32)c1C#N`: in assay [1], the cell count was 276. The inhibition in assay [1] is -23.5% (inactive); in assay [3], 16.6% (inactive); in assay [7], -6.75% (inactive); in assay [8], -0.197% (inactive). The inhibition of aggregation in assay [2] was 17.7% (inactive). For the same molecule, the nuclei count amounted to 70.2% in assay [2] and 80.2% in assay [3]. Also, the results for the fluorescence slope in assay [4] and in assay [6] were -0.501 (inactive) and 0.00606 (inactive), respectively. The NADPH fluorescence slope in assay [5] is 2e-06 (inactive).

As for `COc1ccc(C(C(C(=O)c2cccs2)N2CCOCC2)N2CCOCC2)cc1OC` (centres undefined), the cell count in assay [1] came out at 704. Also, the inhibition was 3.6% (inactive) in assay [1], 15.2% (inactive) in assay [3], 8.73% (inactive) in assay [7] and 2.75% (inactive) in assay [8]. Moreover, the inhibition of aggregation in assay [2] was 6.6% (inactive). The nuclei count is 115% in assay [2] and 106% in assay [3]. For the same molecule, the fluorescence slope in assay [4] is -0.603 (inactive); in assay [6], 0.00372 (inactive). In addition, the NADPH fluorescence slope in assay [5] was -3.1e-05 (inactive).

Regarding `CC(=O)c1cc(-c2ccccc2)n(CC(=O)N2CCN(C3CCCC3)CC2)c1C`, the cell count in assay [1] worked out at 407. Also, the inhibition in assay [1] was 8.8% (inactive); in assay [3] it was 25.1% (inactive); in assay [7], 13.3% (inactive); in assay [8], 23.8% (inactive). The inhibition of aggregation in assay [2] is 23.8% (inactive). Also, the figures for the nuclei count in assay [2] and in assay [3] were 81% and 103%, respectively. Further, the fluorescence slope was -0.571 (inactive) in assay [4] and 0.00681 (inactive) in assay [6]. Besides, the NADPH fluorescence slope in assay [5] was -7.1e-05 (inactive).

Regarding `CC(CN1CCOCC1)(NS(=O)(=O)c1ccccc1)c1ccccc1` (centres undefined), in assay [1], the cell count came to 460. In addition, the inhibition in assay [1] was -12% (inactive); in assay [3], 8% (inactive); in assay [7], 4.38% (inactive); in assay [8], 7.26% (inactive). Besides, the inhibition of aggregation in assay [2] was 10.4% (inactive). For the same molecule, the nuclei count in assay [2] was determined as 85.8%; in assay [3], 111%. Moreover, the fluorescence slope in assay [4] was -0.576 (inactive); in assay [6], 0.00534 (inactive). The NADPH fluorescence slope in assay [5] was -4.5e-06 (inactive).

`CC1(C)Cc2noc(N)c2C(C)(C)N1OC(=O)c1cccs1`: the cell count in assay [1] was 379. Besides, the inhibition is 0% (inactive) in assay [1], -80.4% (inactive) in assay [3], 4.03% (inactive) in assay [7] and 12.6% (inactive) in assay [8]. The inhibition of aggregation in assay [2] is 5.5% (inactive). Also, the values for the nuclei count in assay [2] and in assay [3] were 110% and 129%, respectively. Besides, the fluorescence slope in assay [4] is -0.46 (inactive); in assay [6] it was 0.00603 (inactive). The NADPH fluorescence slope in assay [5] is 1.8e-05 (inactive).

Consider `CCCn1c(SCC(=O)Nc2nnc(-c3ccccc3)s2)nnc1-c1ccccn1`, for which the cell count in assay [1] was found to be 591. Moreover, the inhibition in assay [1] is -5.1% (inactive); in assay [3], 7% (inactive); in assay [7] it was -15.8% (inactive); in assay [8] it was -30% (inactive). Also, the inhibition of aggregation in assay [2] is 14.9% (inactive). For the same molecule, the nuclei count in assay [2] was determined as 45.4%; in assay [3] it was 105%. Also, the fluorescence slope in assay [4] was -0.376 (inactive); in assay [6], 0.00563 (inactive). For the same molecule, the NADPH fluorescence slope in assay [5] was 1.2e-05 (inactive).

Regarding `Nc1nonc1-c1noc(CCCCCN2C(=O)c3ccccc3C2=O)n1`, the cell count in assay [1] came to 221. For the same molecule, the inhibition in assay [1] was 6.9% (inactive); in assay [3], 9.5% (inactive); in assay [7], -4.73% (inactive); in assay [8], -15.6% (inactive). In addition, in assay [2], the inhibition of aggregation was -10.5% (inactive). The nuclei count in assay [2] was found to be 91%; in assay [3], 88%. The fluorescence slope is -0.522 (inactive) in assay [4] and 0.00407 (inactive) in assay [6]. For the same molecule, in assay [5], the NADPH fluorescence slope was -2.2e-05 (inactive).

As to `COCCCNC(=O)CC(NS(=O)(=O)c1ccc(Cl)cc1)c1ccco1` (centres undefined), in assay [1], the cell count worked out at 402. Besides, the inhibition was 0.3% (inactive) in assay [1], -62.8% (inactive) in assay [3], 11.7% (inactive) in assay [7] and 20.4% (inactive) in assay [8]. Besides, the inhibition of aggregation in assay [2] was -20.4% (inactive). For the same molecule, the nuclei count was 112% in assay [2] and 121% in assay [3]. The fluorescence slope in assay [4] is -0.541 (inactive); in assay [6] it was 0.00644 (inactive). The NADPH fluorescence slope in assay [5] was -4.5e-05 (inactive).

As to `CCOC(=O)C(CC)Sc1ncnc2nc[nH]c12` (centres undefined), the cell count in assay [1] is 351. Further, the inhibition in assay [1] is 1.9% (inactive); in assay [3], -46% (inactive); in assay [7] it was 3.43% (inactive); in assay [8], 5.34% (inactive). Also, the inhibition of aggregation in assay [2] was -18.9% (inactive). The nuclei count was 98.7% in assay [2] and 123% in assay [3]. The fluorescence slope in assay [4] was -0.555 (inactive); in assay [6], 0.00496 (inactive). In addition, the NADPH fluorescence slope in assay [5] is -2.8e-05 (inactive).

Regarding `Cc1ccccc1CN1CCN(CC(=O)NCc2ccco2)C1=O`, the cell count in assay [1] came to 395. Also, the inhibition in assay [1] is -1.7% (inactive); in assay [3], -7.2% (inactive); in assay [7], 23.3% (inactive); in assay [8], 22.7% (inactive). Besides, the inhibition of aggregation in assay [2] was -11.1% (inactive). The values for the nuclei count in assay [2] and in assay [3] were 97.3% and 109%, respectively. In addition, the fluorescence slope in assay [4] was -0.511 (inactive); in assay [6] it was 0.00663 (inactive). Moreover, the NADPH fluorescence slope in assay [5] is -0.000109 (inactive).

Regarding `COc1ccccc1NC(=O)c1nnn(CC(=O)Nc2ccccc2)c1N`, the cell count in assay [1] was found to be 234. Also, the inhibition in assay [1] is -4.4% (inactive); in assay [3] it was -9.9% (inactive); in assay [7], 9.85% (inactive); in assay [8], 23.6% (inactive). Also, the inhibition of aggregation in assay [2] is -30.9% (inactive). Moreover, the nuclei count in assay [2] is 95.9%; in assay [3], 103%. In addition, the fluorescence slope in assay [4] is -0.416 (inactive); in assay [6], 0.00673 (inactive). Also, the NADPH fluorescence slope in assay [5] was 5.5e-05 (inactive).

On to `COc1ccc(N2CCN(C(=O)CSc3ccccc3N)CC2)cc1`, for which, in assay [1], the cell count was found to be 334. The inhibition in assay [1] was -3% (inactive); in assay [3], -18.9% (inactive); in assay [7], 4.54% (inactive); in assay [8] it was 22.7% (inactive). In addition, the inhibition of aggregation in assay [2] was 7.8% (inactive). In addition, the nuclei count in assay [2] was determined as 96.1%; in assay [3], 106%. Also, the fluorescence slope in assay [4] is -0.501 (inactive); in assay [6] it was 0.00478 (inactive). Moreover, the NADPH fluorescence slope in assay [5] was -0.00016 (inactive).

As for `CCOCCCNc1ncnc2c1[nH]c1ccccc12`, the cell count in assay [1] came to 252. The inhibition in assay [1] was 7.8% (inactive); in assay [3], -49.2% (inactive); in assay [7], -24.7% (inactive); in assay [8], -100% (inactive). In addition, the inhibition of aggregation in assay [2] was -7.5% (inactive). Further, the nuclei count amounted to 72.9% in assay [2] and 109% in assay [3]. Also, the fluorescence slope in assay [4] was -0.513 (inactive); in assay [6] it was 0.00341 (inactive). Further, the NADPH fluorescence slope in assay [5] is -0.000137 (inactive).

Consider `O=C(NC1CCCC1)c1ccc(S(=O)(=O)N2CCCC2)cc1`, for which the cell count in assay [1] was 452. For the same molecule, the inhibition was -8% (inactive) in assay [1], -93.7% (inactive) in assay [3], -19.5% (inactive) in assay [7] and -26.9% (inactive) in assay [8]. The inhibition of aggregation in assay [2] was 1.5% (inactive). Further, the nuclei count in assay [2] is 104%; in assay [3] it was 120%. In addition, the fluorescence slope is -0.344 (inactive) in assay [4] and 0.0102 (inactive) in assay [6]. Besides, the NADPH fluorescence slope in assay [5] is -1.7e-05 (inactive).
